From ChEMBL document CHEMBL1921679, “Synthesis and biological evaluation of novel pyrimidine derivatives as sub-micromolar affinity ligands of GalR2” (Bioorg Med Chem Lett, 2011)

What was measured:
Galanin receptor type 2 [1] = target: T1, Galanin receptor type 2 (Homo sapiens, UniProt O43603); assay: Displacement of [125I]galanin from GalR2 by gamma counting
T1 sequence (O43603 whole entry): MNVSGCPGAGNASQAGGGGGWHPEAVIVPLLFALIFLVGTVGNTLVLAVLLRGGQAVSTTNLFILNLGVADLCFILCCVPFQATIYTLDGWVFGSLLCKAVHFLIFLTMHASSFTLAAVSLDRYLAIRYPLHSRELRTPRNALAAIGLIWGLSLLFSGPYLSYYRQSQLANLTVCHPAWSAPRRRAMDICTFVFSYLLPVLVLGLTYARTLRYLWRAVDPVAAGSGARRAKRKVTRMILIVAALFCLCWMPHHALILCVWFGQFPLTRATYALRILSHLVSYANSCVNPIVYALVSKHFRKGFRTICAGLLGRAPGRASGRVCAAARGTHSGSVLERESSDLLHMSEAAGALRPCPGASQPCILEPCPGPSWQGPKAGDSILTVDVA
Method in brief: (§1)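 Full-curve competition over 10 nM–100 μM, with a rat galanin control on every plate. Compounds were diluted in 20% DMSO. Membranes were GalR1 2.5 μg or GalR2 5 μg, with 125I porcine galanin at 0.1 nM (GalR1) or 0.15 nM (GalR2), 1 h at room temperature. Filtration, washing and γ-counting followed. IC50 came from a nonlinear one-site competition fit, reported only when the curve bottom fell below 35% of total binding.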

Galanin receptor type 1 [2] = target: T2, Galanin receptor type 1 (Homo sapiens, UniProt P47211); assay: Displacement of [125I]galanin from GalR1 at 100 uM by gamma counting
T2 sequence (P47211 whole entry): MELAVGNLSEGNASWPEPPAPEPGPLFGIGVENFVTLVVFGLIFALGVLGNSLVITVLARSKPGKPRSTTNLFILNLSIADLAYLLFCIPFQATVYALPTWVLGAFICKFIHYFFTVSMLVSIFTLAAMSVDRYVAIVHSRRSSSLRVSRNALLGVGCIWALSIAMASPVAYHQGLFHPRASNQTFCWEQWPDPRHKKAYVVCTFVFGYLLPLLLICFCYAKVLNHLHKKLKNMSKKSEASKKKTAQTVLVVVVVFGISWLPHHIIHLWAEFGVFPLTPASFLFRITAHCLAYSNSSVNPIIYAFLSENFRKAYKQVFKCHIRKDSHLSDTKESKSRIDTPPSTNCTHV

[3] = target: T3, Galanin receptor type 2 (Homo sapiens) (UniProt O43603); assay: Displacement of [125I]galanin from GalR2 at 1 uM by gamma counting
T3 sequence (whole entry): T1 sequence (O43603 whole entry)
Method in brief: (§2)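 Single-point screen at 1 and 10 μM, in duplicate, with two screens per receptor. Final 125I porcine galanin was 0.1 nM (GalR1) or 0.15 nM (GalR2). Incubation 1 h, room temperature. Filtration through PEI-treated glass fibre, cold PBS/Triton washes, γ-counting.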

[4] = target: T3, Galanin receptor type 2 (Homo sapiens); assay: Displacement of [125I]galanin from GalR2 at 10 uM by gamma counting; method in brief: as §2
Galanin receptor type 1 [5] = target: T2, Galanin receptor type 1; assay: Displacement of [125I]galanin from GalR1 by gamma counting; method in brief: as §1
Galanin receptor type 2 [6] = target: T1, Galanin receptor type 2; assay: Displacement of [125I]galanin from GalR2 at 100 uM by gamma counting

SMILES | IC50 (Galanin receptor type 2 [1]) | IC50 (Galanin receptor type 1 [2]) | inhibition [3] | inhibition [4] | IC50 (Galanin receptor type 1 [5]) | IC50 (Galanin receptor type 2 [6])
COc1ccc(Nc2cc(Nc3ccc(OC(F)(F)F)cc3)nc(NC3CCCCC3)n2)cc1 | 1.06 µM | – | > 50% | > 50% | 5.93 µM | –
COc1ccc(Nc2nc(Nc3ccc(OC)c(F)c3)cc(N3CCCCCC3)n2)cc1 | 0.77 µM | – | > 50% | > 50% | 5.48 µM | –
COc1ccc(Nc2nc(Nc3ccc(OC)c(F)c3)cc(N3CCN(c4ncccn4)CC3)n2)cc1 | – | – | – | – | 3.84 µM | Not Active
COc1ccc(Nc2nc(Nc3cccc(OC(F)F)c3)cc(N3CCCCC3)n2)cc1 | 0.54 µM | Not Active | > 50% | > 50% | – | –
COc1ccc(Nc2nc(NCC3CCCCC3)cc(Nc3ccc(OC)c(F)c3)n2)cc1 | – | – | > 50% | > 50% | 3.84 µM | Not Active
COc1ccc(Nc2nc(Nc3ccc(OC)c(F)c3)cc(N3CCC(N4CCCCC4)CC3)n2)cc1 | – | – | – | – | 16 µM | Not Active
COc1ccc(Nc2nc(NCc3cccc(C(F)(F)F)c3)cc(N3CCCCC3)n2)cc1 | 1.93 µM | Not Active | > 50% | > 50% | – | –
COc1ccc(Nc2nc(Nc3cccc(OC(F)(F)F)c3)cc(N3CCCCC3)n2)cc1 | 0.38 µM | Not Active | > 50% | > 50% | – | –
CCN(CC)c1cc(Nc2ccc(OC)c(F)c2)nc(Nc2ccc(OC)cc2)n1 | 2.85 µM | Not Active | > 50% | > 50% | – | –
COc1ccc(Nc2cc(Nc3cccc(OC(F)(F)F)c3)nc(NC3CCCCC3)n2)cc1 | 0.55 µM | – | > 50% | > 50% | 6.82 µM | –
COc1ccc(Nc2nc(Nc3ccc(OC)c(F)c3)cc(N3CCN(c4ccccc4)CC3)n2)cc1 | 24.9 µM | – | > 50% | > 50% | 6.82 µM | –
COc1ccc(Nc2cc(Nc3ccc(OC(F)F)cc3)nc(NC3CCCCC3)n2)cc1 | 12.5 µM | – | > 50% | > 50% | 27.5 µM | –
COc1ccc(Nc2nc(Nc3ccc(OC(F)(F)F)cc3)cc(N3CCCCC3)n2)cc1 | 0.33 µM | Not Active | > 50% | > 50% | – | –
COc1ccc(Nc2nc(Nc3ccc(OC)c(F)c3)cc(N3CCC(C)CC3)n2)cc1 | – | Not Active | – | – | – | Not Active
COc1ccc(Nc2nc(Nc3ccc(OC)c(F)c3)cc(N3CCCN(C(=O)OC(C)(C)C)CC3)n2)cc1 | 9.07 µM | – | > 50% | > 50% | 2.82 µM | –
Cc1c(F)cccc1Nc1cc(N2CCCCC2)nc(N2CCCN(c3ncccc3C(F)(F)F)CC2)n1 | 0.56 µM | – | > 50% | > 50% | 1.3 µM | –
COc1ccc(Nc2cc(N3CCCCC3)nc(N3CCCN(c4ncccc4C(F)(F)F)CC3)n2)cc1F | 2.03 µM | – | > 50% | > 50% | 6.32 µM | –
COc1ccc(Nc2nc(Nc3ccc(OC)c(F)c3)cc(N3CCCC(C)C3)n2)cc1 (stereo not drawn) | 1.34 µM | – | > 50% | > 50% | 6.78 µM | –
COc1ccc(Nc2nc(Nc3ccc(F)c(Cl)c3)cc(N3CCCCC3)n2)cc1 | 4.18 µM | Not Active | > 50% | > 50% | – | –
COc1ccc(Nc2cc(Nc3cccc(OC)c3)nc(NC3CCCCC3)n2)cc1 | 1.75 µM | – | > 50% | > 50% | 5.62 µM | –
COc1ccc(Nc2nc(Nc3ccc(OC)c(F)c3)cc(N3CCCC3)n2)cc1 | – | Not Active | – | – | – | Not Active
COc1ccc(Nc2nc(Nc3ccc(OC)c(F)c3)cc(N3CCCCC3)n2)cc1 | 0.43 µM | Not Active | > 50% | > 50% | – | –
COc1ccc(Nc2nc(Nc3ccc(OC)c(F)c3)cc(N3CCCCC3C)n2)cc1 (stereo not drawn) | – | Not Active | – | – | – | Not Active
COc1ccc(Nc2nc(Nc3ccc(OC(F)F)cc3)cc(N3CCCCC3)n2)cc1 | – | Not Active | – | – | – | Not Active
COc1ccc(Nc2cc(Nc3cccc(OC(F)F)c3)nc(NC3CCCCC3)n2)cc1 | 0.77 µM | – | > 50% | > 50% | 5.03 µM | –
COc1ccc(Nc2cc(N3CCCCC3)nc(N3CCCN(c4ncccc4C(F)(F)F)CC3)n2)cc1 | 1.92 µM | – | > 50% | > 50% | 3.35 µM | –
COc1ccc(Nc2nc(Nc3ccc(C(F)(F)F)cc3)cc(N3CCCCC3)n2)cc1 | 0.78 µM | Not Active | > 50% | > 50% | – | –

Second part, the compound after the results:

IC50 (Galanin receptor type 2 [1]) | IC50 (Galanin receptor type 1 [2]) | inhibition [3] | inhibition [4] | IC50 (Galanin receptor type 1 [5]) | IC50 (Galanin receptor type 2 [6]) | SMILES
0.38 µM | Not Active | > 50% | > 50% | – | – | COc1ccc(Nc2nc(Nc3cccc(F)c3C)cc(N3CCCCC3)n2)cc1
0.44 µM | Not Active | > 50% | > 50% | – | – | COc1ccc(Nc2nc(Nc3cc(C)ccc3C)cc(N3CCCCC3)n2)cc1
6.62 µM | – | > 50% | > 50% | 34.9 µM | – | FC(F)(F)Oc1cccc(Nc2cc(Nc3ccccc3)nc(N3CCCCC3)n2)c1
1.09 µM | – | > 50% | > 50% | 8.59 µM | – | COc1ccc(Nc2cc(Nc3ccccc3)nc(N3CCCCC3)n2)cc1
0.93 µM | – | > 50% | > 50% | 4.6 µM | – | COc1ccc(Nc2cc(Nc3cccc(OC)c3)nc(N3CCCC3)n2)cc1
3.4 µM | – | > 50% | > 50% | 12.8 µM | – | COc1ccc(Nc2cc(N3CCN(c4ccccc4)CC3)nc(N3CCCC3)n2)cc1
1.18 µM | Not Active | > 50% | > 50% | – | – | COc1ccc(Nc2nc(Nc3ccc(C)cc3C)cc(N3CCCCC3)n2)cc1
3.69 µM | Not Active | > 50% | > 50% | – | – | c1ccc(Nc2cc(NCc3ccc4c(c3)OCO4)nc(N3CCCCC3)n2)cc1
8.04 µM | Not Active | > 50% | > 50% | – | – | COc1ccc(Nc2cc(Nc3ccc(OC)cc3)nc(N3CCCC3)n2)cc1
0.98 µM | Not Active | > 50% | > 50% | – | – | COc1ccc(Nc2nc(Nc3ccc(F)cc3C)cc(N3CCCCC3)n2)cc1
2.08 µM | – | > 50% | > 50% | 3.9 µM | – | Cc1ccc(C)c(Nc2cc(N3CCCCC3)nc(N3CCCN(c4ncccc4C(F)(F)F)CC3)n2)c1
– | Not Active | – | – | – | Not Active | FC(F)(F)Oc1ccc(Nc2cc(Nc3ccccc3)nc(N3CCCCC3)n2)cc1
4.15 µM | – | > 50% | > 50% | 6.9 µM | – | FC(F)Oc1cccc(Nc2cc(Nc3ccccc3)nc(N3CCCCC3)n2)c1
4.57 µM | Not Active | > 50% | > 50% | – | – | Cc1ccc(C)c(Nc2cc(Nc3ccccc3)nc(N3CCCCC3)n2)c1
8.65 µM | – | > 50% | > 50% | 6.77 µM | – | COc1ccc(Nc2cc(Nc3ccccc3)nc(N3CCCCC3)n2)cc1F
3.38 µM | Not Active | > 50% | > 50% | – | – | FC(F)Oc1ccc(Nc2cc(Nc3ccccc3)nc(N3CCCCC3)n2)cc1
